Rows were chosen to be rich in hits. Some 2.9% of all compounds tested hit in one or more screens of this group.
Apaf-1 inh = inhibitors of human Apaf-1 apoptosome | reconstituted apoptosome caspase-3 activity, DEVD-Rh110 fluorescence | inhibition, % at 20 µM | AID 489030 | 330,000 compounds, 0.71% hits | O14727; active = inhibition of at least 40% at 20 µM
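Material: reconstituted apoptosome with Apaf-1, cytochrome c, caspase-9, procaspase-3, dATP / Buffer or medium: pH 7.5 Hepes buffer with CHAPS, BSA, DTT / Also added: cytochrome c with DEVD-Rh110 / Schedule: compound with Apaf-1, dATP, procaspase-3 30 min, then 50 min reaction, room temperature / Technique: rhodamine 110 fluorescence at Ex 480/Em 540 nm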
ZTA counter = counter-screen for EBNA-1 inhibitors: inhibitors of Epstein-Barr virus ZTA; ZTA-DNA binding, fluorescence polarization; inhibition, % at 11 µM; 320,000 compounds, 0.15% hits; AID 2234; in the data active = inhibition above about 33%
Target sequence (P03206 whole entry, looked up): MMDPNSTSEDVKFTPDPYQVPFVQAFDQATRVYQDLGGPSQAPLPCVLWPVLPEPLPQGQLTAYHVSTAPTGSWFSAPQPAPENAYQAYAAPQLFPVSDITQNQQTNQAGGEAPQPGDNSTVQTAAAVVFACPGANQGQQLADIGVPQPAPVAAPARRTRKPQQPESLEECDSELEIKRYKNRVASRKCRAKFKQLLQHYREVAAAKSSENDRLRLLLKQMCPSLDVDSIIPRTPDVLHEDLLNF
EBNA-1 inh = blocks EBNA-1 binding to DNA. EBNA-1 DNA binding, fluorescence polarization. inhibition, % at 14.8 µM. 300,000 compounds, 0.34% hits. AID 1950; in the data active = inhibition above about 28%
PfG6PD inh = PfG6PD (Plasmodium falciparum) enzyme inhibition; PfGluPho enzyme, NADPH resazurin-diaphorase fluorescence; inhibition, % at 20 µM; 350,000 compounds, 0.78% hits; AID 504690;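 active = inhibition reaching at least a set limit at 20 µM in the primary screen, cut at about 59% in these data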
UBC13 polyUb = human UBC13 polyubiquitination inhibition. UBC13 polyubiquitin chain formation, TR-FRET. inhibition, % at 20 µM. 330,000 compounds, 0.47% hits. AID 485273. P61088; in the data active = inhibition above about 45%, passing the limit was not always enough
Target sequence (P61088 whole entry, looked up): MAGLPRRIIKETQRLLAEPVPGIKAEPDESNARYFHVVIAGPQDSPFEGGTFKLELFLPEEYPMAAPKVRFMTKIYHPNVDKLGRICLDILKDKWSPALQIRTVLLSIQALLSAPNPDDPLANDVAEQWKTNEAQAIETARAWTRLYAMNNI
PfM18AAP inh = PfM18AAP enzyme inhibition; recombinant PfM18AAP, H-Glu-NHMec fluorogenic cleavage; inhibition, % at 7.35 µM; 290,000 compounds, 1.2% hits; AID 1822;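 active = inhibition above the campaign mean inhibition over all tested compounds plus 3 SD, cut at about 28% in these data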
EBNA-1 confirm = EBNA-1 (EBV) inhibition, confirmation. 830 compounds, 35% hits. shares compounds with EBNA-1 inh. inhibition, % at 14.8 µM. Recombinant EBNA-1 DBD, Cy5-DNA fluorescence polarization;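 active = mean inhibition across replicates above a set limit taken from the earlier primary screen, cut at about 28% in these data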
ZTA DNA inh trip = counter-screen for EBNA-1 inhibitors: Epstein-Barr virus ZTA inhibitors, triplicate; shares compounds with EBNA-1 inh; Zta-ZRE DNA binding, Cy5 fluorescence polarization; inhibition, % at 11.1 µM; 830 tested, under 10 active; AID 2328;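 active = mean inhibition over triplicates above a set limit taken from the primary EBNA-1 screen, cut at about 37% in these data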;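 note: purified full length Zta protein with Cy5 labeled ZRE DNA probe; inhibitors lower polarization by freeing the labeled DNA probe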
A number is an active result; - = inactive; . = no result shown.

SMILES | Apaf-1 inh | ZTA counter | EBNA-1 inh | PfG6PD inh | UBC13 polyUb | PfM18AAP inh | EBNA-1 confirm | ZTA DNA inh trip
C=CCSC1=NN2CCS(=O)(=O)N=C2S1 | - | - | - | - | - | - | . | .
NC(=O)c1ccccc1NC(=O)c1cccc(C(=O)Nc2ccccc2C(N)=O)n1 | - | - | 34.8 | - | - | . | 35.9 | -
COc1ccccc1C(=O)N1[C@@H](C(C)C)COc2cc(Br)ccc2S1(=O)=O | . | . | . | - | . | . | . | .
CCOc1ccccc1NC(=O)Nc1ccncc1 | - | - | - | - | - | - | . | .
O=C(Nc1ccccn1)c1ccc(C(=O)Nc2ccccn2)cc1 | - | - | - | - | - | - | . | .
Clc1cccc(Cl)c1C1Nc2cccc3cccc(c23)N1 | - | - | - | - | - | - | . | .
Cc1cc2c(Nc3ccc(C(=O)O)cc3)ncnc2s1 | - | - | 97 | - | - | - | - | -
CCC(=O)NC(=S)Nc1ccc(NC(=O)c2ccc(C)c([N+](=O)[O-])c2)cc1 | - | - | 43 | - | - | - | 33 | -
Cc1ccsc1/C=N/NC(=O)c1ccc2nc[nH]c2c1 | - | - | - | - | - | - | . | .
CCC(C)n1c(=O)c(C(=O)Nc2ccccc2S(N)(=O)=O)c(O)c2ccccc21 (stereo unspecified) | - | - | - | - | - | - | . | .
CSc1ccccc1NC(=O)CSc1cccc[n+]1[O-] | - | . | . | - | - | . | . | .
COc1cc(NC(=O)COC(=O)/C=C/c2ccc(Cl)cc2Cl)cc(OC)c1 | - | - | 53.4 | - | - | - | 59.2 | -
O=C(Nc1ccc(N2CCOCC2)c(S(=O)(=O)Nc2ccc(Cl)cc2)c1)c1ccc(=O)[nH]n1 | - | . | . | - | - | . | . | .
COc1cccc(OC)c1C(=O)Nc1nc2cc3c(cc2s1)OCO3 | - | - | 33 | - | - | - | 60 | -
CC(=O)Nc1ccc(NC(=O)/C=C/c2ccc3c(c2)OCO3)cc1 | - | - | - | - | - | - | . | .
Cc1ccc(CNC(=O)CCCC(=O)c2ccccc2)cc1 | - | - | - | - | - | - | . | .
CCOC(=O)N1CCN(S(=O)(=O)c2ccc(F)c(C(=O)Nc3cccc(Cl)c3C)c2)CC1 | - | - | 81 | - | - | - | - | -
COc1ccc(N2CCN(C(=S)Nc3ccc(F)cc3)CC2)cc1 | - | - | 34.5 | - | - | - | - | -
COc1ccc(/C=C2/CCCC(CN(C)C)C2=O)cc1 (stereo unspecified) | . | . | . | - | . | . | . | .
Cc1ccc(C(=O)CSc2nc(C)cc(SCc3nnc(-c4ccccc4)o3)n2)cc1 | - | - | 27.5 | - | - | - | - | -
CCn1c2ccccc2c2nnc(SCC(N)=O)nc21 | - | - | - | - | - | - | . | .
CCCCn1c(CN2C(=O)c3ccccc3C2=O)nc2ccccc2c1=O | - | - | 32 | - | - | - | 31 | -
COc1ccc(CNC(=O)CCCCCn2c(SCC#N)nc3cc4c(cc3c2=O)OCO4)cc1 | - | - | 38 | - | - | - | - | -
O=C(Nc1ccc(Oc2ccc3c(c2)C(=O)N(c2ccc(O)cc2)C3=O)cc1)c1cccs1 | - | - | 28 | - | - | - | 55 | -
Cc1c(C)n(C(=O)CSc2nncn2C)c2ccccc12 | - | - | - | - | - | - | . | .
SMILES | Apaf-1 inh | ZTA counter | EBNA-1 inh | PfG6PD inh | UBC13 polyUb | PfM18AAP inh | EBNA-1 confirm | ZTA DNA inh trip
COCCOC(=O)c1c(NC(=O)CNc2ccc(C)c(F)c2)sc(C(N)=O)c1C | - | - | 42.0 | - | - | - | - | -
CSc1ncc(CNc2cc([N+](=O)[O-])ccc2C)c(N)n1 | - | - | - | - | - | . | . | .
Cn1cc(/C=C2/SC(=O)N(CC(=O)Nc3ccc4c(c3)OCO4)C2=O)c2ccccc21 | - | - | 56.4 | - | - | - | 64.3 | -
COc1cccc(CN(C)C(=O)c2ccc(OCC(=O)N3CCOCC3)c(OC)c2)c1 | - | - | . | - | - | . | . | .
Cc1onc(-c2c(Cl)cccc2Cl)c1C(=O)NC(=S)Nc1sc2c(c1C(N)=O)CCC(C)C2 (stereo unspecified) | - | - | 34 | - | - | - | 28 | -
O=C(OCC(=O)N1CCc2ccccc2C1)c1cccs1 | - | - | - | - | - | - | . | .
NC(=S)N/N=C/c1ccc(/C=N/NC(N)=S)cc1 | - | - | 67.9 | - | - | - | 34.4 | -
COc1cccc(-c2cc(=O)c3cc(NC(=O)c4ccc(N(C)C)cc4)ccc3[nH]2)c1 | - | - | 42 | - | - | - | - | -
CCCN(CC(=O)Nc1ccccc1OC)C(=O)Cn1[nH]c(=O)c2ccccc2c1=O | - | - | . | - | - | . | . | .
CC(=O)N1CCN=C1SCc1ccc(C(F)(F)F)cc1 | - | - | 41 | - | - | - | - | -
Cc1ccc(C(=O)NC(=S)Nc2ccc3[nH]c(=O)[nH]c3c2)cc1 | - | - | 43 | - | - | - | 34 | -
COc1ccc(NC(=O)c2ccc(C(=O)Nc3ccc(OC)cc3OC)cc2)c(OC)c1 | - | - | 56.2 | - | - | - | 51.4 | -
CCN(/N=C/c1ccc(Cl)cc1)c1cc(=O)n(C)c(=O)[nH]1 | - | - | 37.3 | - | - | - | - | -
COc1ccc(C(=O)Nc2ccccc2-c2nnn(CC(=O)NCc3ccco3)n2)cc1 | - | - | 54 | - | - | - | - | -
CC1CCN(c2[nH]c(=S)c(C#N)c3c2CCCC3)CC1 | - | - | - | - | - | - | . | .
CC(=O)N(C1=C(O)c2ccccc2C(=O)C1=O)C1CCCCC1 | - | - | - | - | - | - | . | .
O=C(NCCCn1ccnc1)/C(=C\c1cccnc1)NC(=O)c1ccccc1F | - | - | - | - | - | - | . | .
COc1cccc(C(=O)Nc2cccc(C(=O)NC3=NN(c4c(Cl)cc(Cl)cc4Cl)C(=O)C3)c2)c1 | - | - | - | - | - | - | . | .
CC(=O)Nc1ccc(S(=O)(=O)Nc2ccc(S(=O)(=O)Nc3ncccn3)cc2)cc1 | - | - | 82 | - | - | - | - | -
CCC(=O)Nc1cccc(NC(=S)NC(=O)c2cc3ccccc3o2)c1 | - | - | 31 | - | - | - | - | -
COc1cc(=O)[nH]c(SCC(=O)Nc2nc3c(s2)CCCC3)n1 | - | - | - | - | - | - | . | .
CSc1nc2ccc(NC(=O)c3ccc(Cl)s3)cc2s1 | - | - | 38 | - | - | - | 34 | -
COc1ccc([C@H]2CC(=O)C=C(c3ccc(Cl)c(C(F)(F)F)c3)C2)cc1 | - | - | . | - | - | . | . | .
Cc1cc(C(=O)CCl)c(C)n1-c1cccc(S(=O)(=O)N2CCOCC2)c1 | - | - | - | - | - | - | . | .
Cn1nnnc1SCc1ccc(C(=O)Nc2ccc(Br)cc2)cc1 | - | - | 39 | - | - | - | - | -
